ABCG2 block: human ABCG2 inhibition, ABCB1 as counter-screen; 190,000 tested, 0.1% active; inhibition, % at 6.6 µM; Q9UNQ0; AID 1325; IgMXP3 cells, JC-1 efflux, flow cytometry;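 active = inhibition above 80%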;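 note: 0% = DMSO and 100% = nicardipine control wells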
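Times: 10 min at 25 °C | Test system: Two drug-resistant human cell lines, ABCG2 and ABCB1 | Quantity: 3 million cells/mL final, two lines in 1:1 ratio | Signal: Flow cytometry, 530 nm JC-1 signal | Dosing: Compound at 6.6 µM | Controls: Nicardipine and DMSO wells | Reagent: JC-1 as fluorescent efflux pump substrate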
Autophagy mod: autophagy modulation, high-content screen; 190,000 tested, 0.98% active; MEF GFP-LC3 puncta imaging; test concentration mostly 10 µM; calls only at 10 µM (by protocol);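 active = percentage of spot-positive cells more than 3 SD above its plate mean, without a fluorescence outlier flag or 80% toxicity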;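 note: spot-positive cell cutoff set from DMSO-treated cells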
ABCB1 block: human ABCB1 inhibition, ABCG2 as counter-screen; P08183; CCRF-Adr cells, JC-1 efflux, flow cytometry; inhibition, % at 6.6 µM; 190,000 tested, 0.067% active; in the data active = inhibition above about 40%;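 note: 0% = vehicle and 100% = reference inhibitor; higher value means more JC-1 retained so stronger ABCB1 efflux block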
Insulin prom up: MIN6 insulin promoter up-regulation; AID 1625; 190,000 tested, 0.3% active; z-score at 5 µM; MIN6 insulin promoter-GFP reporter, high-content imaging; active compounds read high;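 active = z-score above 3 at 5 µM with at least 500 cells counted in the well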
ROMK mod: modulators of human ROMK potassium channel. P48048. Tet-inducible ROMK, thallium flux fluorescence; actives lie on both sides. B-score at 10 µM. 130,000 tested, 2% active;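 active = signal ratio slope over the read window, or its plate-corrected B-score, at least 3 SD from the plate mean, either direction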;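 note: B-score of the F/F0 ratio slope over 7 to 12 s after thallium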
Target sequence (P48048 whole entry, looked up): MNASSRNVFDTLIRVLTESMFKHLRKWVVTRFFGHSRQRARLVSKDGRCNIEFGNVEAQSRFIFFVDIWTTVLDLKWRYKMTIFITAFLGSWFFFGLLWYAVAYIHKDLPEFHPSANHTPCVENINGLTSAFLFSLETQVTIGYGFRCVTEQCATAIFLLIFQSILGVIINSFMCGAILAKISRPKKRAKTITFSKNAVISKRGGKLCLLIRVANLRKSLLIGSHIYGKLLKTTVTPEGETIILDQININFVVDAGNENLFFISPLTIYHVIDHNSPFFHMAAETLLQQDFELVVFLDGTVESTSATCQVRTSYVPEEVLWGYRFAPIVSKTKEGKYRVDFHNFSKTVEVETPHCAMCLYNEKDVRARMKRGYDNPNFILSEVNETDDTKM
sdo1 growth: compounds rescuing growth of sdo1-depleted yeast, bone marrow failure model. S. cerevisiae sdo1-depleted JHY4D growth rescue, OD600 30 h; active compounds read high; pdr5 snq2 efflux-pump mutant strain. z-score at 10 µM. 140,000 tested, 0.21% active. AID 817;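 active = z-score above 3 at both the 24 hr and the 30 hr optical density reads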;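 note: z-score against mean and SD of all compound wells on the same plate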
Starred values were filed as active, the others as inactive; i = inactive; nt = no result shown; + = active, no number. Hits are enriched below; roughly 2.3% of the tested compounds scored in any of these assays.

SMILES	ABCG2 block	Autophagy mod	ABCB1 block	Insulin prom up	ROMK mod	sdo1 growth
COC(=O)c1cc(Br)c(N)cc1OC	3	i	0	-1.6	-0.87	nt
COc1cccc(C(=O)NCC(=O)N/N=C/c2cn[nH]c2-c2ccccc2)c1	-2	i	0	-0.22	-0.6	nt
COc1cc2c(cc1OC)-c1nncn1C(C)(C)C2	10	i	1	3.8*	nt	-0.21
COc1ccccc1-n1c(SCC(=O)Nc2cc(C)on2)nc2c(c1=O)SCC2	0	+	0	-0.5	0.029	nt
Cc1c(N(C)C(=O)c2ccco2)c(=O)n(-c2ccccc2)n1C	4	i	1	0.24	0.63	0.69
Nc1nnc(-c2cc3c(ccc4ccccc43)oc2=O)s1	1	i	0	8.8*	nt	nt
[O-]/[N+](=C/c1ccc(F)cc1)c1ccccc1	-4	i	-3	0.43	-0.48	0.13
C=CCOc1ccc(Br)cc1CNC(C)(C)CO	8	i	1	-0.31	nt	nt
COc1ccc(NC(=S)Nc2cccc(C(F)(F)F)c2)c(C)c1	2	i	0	-1	0.22	nt
Cc1cc(C)n(-c2ccc(C(=O)OCC(=O)N(CC(C)C)C3CCS(=O)(=O)C3)cc2)n1 (stereo not drawn)	3	i	1	3.3*	nt	1
Cc1ccc(NC(=O)c2ccc(NCc3ccco3)c([N+](=O)[O-])c2)cc1Cl	14	+	0	-0.1	nt	-0.69
O=C1CCc2ccccc2N1	nt	nt	nt	0.26	nt	nt
O=C(Nc1ccc(N2CCCCC2)cc1)c1cccnc1	-1	i	0	3.4*	nt	0.25
CC(=O)Nc1ccc2c(c1)C(=O)N(c1cccc(C)c1)C2=O	nt	nt	nt	-0.65	nt	nt
CCN(CC)S(=O)(=O)c1ccc2oc(C(=O)O)c(C)c2c1	8	i	0	-0.47	nt	-0.46
O=C(CSc1nnc(-c2ccncc2)o1)N1CCc2ccccc2C1	1	i	0	0.55	-0.066	nt
O=C1C(=Cc2cccn2-c2ccc(O)cc2)C(=O)c2ccccc21	1	+	0	nt	nt	0.36
COc1ccc2no[n+]([O-])c2c1	nt	nt	nt	0.21	0.46	nt
CCC(C)c1ccc(NC(=O)COC(=O)c2nc3nccc(C)n3n2)cc1 (stereo not drawn)	15	i	0	-0.59	0.55	nt
Cc1ccsc1/C=C1\SC(N)=NC1=O	2	i	0	0.6	-0.43	0.78
CCN(CC)c1cccc(OCC(=O)N(C)CCC#N)c1	1	+	0	-0.19	-0.036	1.2
Cc1ccc(NC(=O)Cc2ccc(-n3cccc3)cc2)c(C)c1	-3	i	0	0.04	0.79	0.41
CC1CCN(C(=O)CNS(=O)(=O)c2ccc(Br)s2)CC1	1	i	0	3.4*	-0.63	-0.92
Cc1cc(F)ccc1N1CCC(N2CCN(C(C)C)C(CCO)C2)CC1 (stereo not drawn)	1	i	1	-1.5	0.99	nt
O=C(CC1SC2=NCCN2C1=O)Nc1ccc(Cl)cc1 (stereo not drawn)	1	+	1	-0.88	nt	1.8
SMILES	ABCG2 block	Autophagy mod	ABCB1 block	Insulin prom up	ROMK mod	sdo1 growth
COc1cc(C(=O)NCC(c2cccnc2)N2CCN(c3ccc(F)cc3)CC2)cc(OC)c1OC (stereo not drawn)	2	i	0	-0.49	0.37	nt
O=C1CSC2(N1)C1CC3CC(C1)CC2C3 (stereo not drawn)	nt	nt	nt	0.53	nt	nt
O=C(COC(=O)Cc1ccc(Br)cc1)NC1CCCCCC1	12	i	3	-0.63	0.26	nt
O=C(O)c1cc([N+](=O)[O-])ccc1N1CCCCC1	1	i	0	-0.36	0.17	-0.27
Cc1c(CN2CCCC(C(=O)c3cccc(OC(C)C)c3)C2)c(=O)n(-c2ccccc2)n1C (stereo not drawn)	0	+	0	-0.29	nt	nt
C(#CC12CC3CC(CC(C3)C1)C2)CN1CCOCC1	-1	i	0	-0.65	-0.57	nt
CC1(C)Cc2ccccc2C(/C(=N\Nc2cccc(Cl)c2)C(N)=O)=N1	nt	i	nt	-0.58	-1.6	-0.84
CCOc1ccc(C(=O)N2CCN=C2SC)cc1OCC	2	+	0	0.37	nt	0.48
C[C@H]1CC[C@H]2C(=O)N3[C@H](c4ccccc4Br)[C@@H](C)CC[C@H]3C(=O)N2[C@@H]1c1ccccc1Br	0	+	2	-4	-4.3*	-1
Cc1ccc(NC(=O)Cn2c(=O)oc3ccccc32)cc1	0	i	0	0.32	nt	nt
CCCCOc1ccc(C2OC34CCCCC3C(C#N)(C#N)C2(C#N)C(=N)O4)cc1 (stereo not drawn)	-1	i	0	-0.65	0.57	-0.28
CN1CCc2c(sc3c2C(=O)NC(c2cn(Cc4ccccc4)c4ccccc24)N3)C1 (stereo not drawn)	2	+	2	-2.1	nt	-1.4
CC(C)c1ccc(NC(=O)NC2CCN(CC(=O)Nc3cccc4ccccc34)CC2)cc1	4	+	1	0.79	-0.53	1.2
CC(NC(=O)Nc1nnc(C(F)(F)F)s1)(C(F)(F)F)C(F)(F)F	1	i	0	-1.5	-3.5*	-0.76
COc1ccc(C2(O)CCN(Cc3nnnn3Cc3ccc(C)cc3)CC2)cc1	5	+	1	-0.19	nt	-1.1
c1ccc(CN2CCN(c3ncnc4c3[nH]c3ccccc34)CC2)cc1	1	i	1	-2	-3.7*	-1.2
O=C(COc1ccccc1)N1CCN=C1c1ccccc1	3	i	1	3.1*	-1.7	0.36
C[C@H]1CC[C@H]2C(=O)N3[C@H](c4cccc(N5CCCC5=O)c4)[C@@H](C)CC[C@H]3C(=O)N2[C@@H]1c1cccc(N2CCCC2=O)c1	0	i	3	0.51	0.55	0.13
O=C(O)c1ccccc1CSc1nnc2c(n1)[nH]c1ccccc12	nt	nt	nt	0.25	nt	nt
C=CCN1C(=O)c2cccc3c(N4CCCCC4)ccc(c23)C1=O	18	i	0	nt	nt	nt
O=S(=O)(Nc1cc2nc3ccccc3nc2n1Cc1ccccc1)c1ccc(Cl)cc1	-3	+	0	nt	nt	-0.24
CCOC(=O)CC(NS(=O)(=O)c1ccc(OC)c(C)c1)c1cccc([N+](=O)[O-])c1 (stereo not drawn)	15	+	1	nt	-0.98	-0.35
O=C(Cn1cnc2c(nnn2Cc2ccccc2F)c1=O)NCC1CCCO1 (stereo not drawn)	0	+	0	0.33	1.2	2
O=C1Nc2ccccc2/C1=N\c1sc2c(c1C(=O)Nc1ccccc1)CCCC2	-2	+	-1	-1.3	-0.93	-0.92
CCOC(=O)/C(C#N)=C/c1ccc(OC)c(OC)c1	5	i	0	-0.33	0.13	0.44
COc1ccc(CCNS(=O)(=O)c2cnc(Cl)c(Br)c2)cc1OC	nt	nt	nt	-0.47	0.9	nt

Bioassay records as filed in PubChem BioAssay.
